Reference: PMC7262549 (Biochemistry and Biophysics Reports, 2020)
Where two headings read alike, the source gives them in different places.

Legend:
Conditions in all cases: 4 mM MgSO4
Pmat (wt) [1] = tested on: Pmat (wt)
Pmat (wt) [2] = experiment: luminometry, peak light intensity, Michaelis-Menten fit; type: biochemical, Pyrocoelia matsumurai kumejimensis
Psag (wt) [3] = experiment: as above; type: biochemical, Pristolycus sagulatus
MALuci2 (wt) = experiment: luminometry, peak light intensity, Michaelis-Menten fit; type: biochemical, Luciola sp.
In short: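 Wild-type luciferase coding sequence from lantern cDNA, expressed from pRSET-B in E. coli JM109(DE3) and Ni-NTA purified. Luciferin Km: 50 μg/mL partially purified enzyme, luciferin 0.6–640 μM. ATP Km: 50 μg/mL purified enzyme, ATP 5–1920 μM. Light emission recorded 10 s at 0.02 s gating on a luminometer. Rate taken as peak intensity; Km from least-squares Michaelis–Menten fit.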

Dkum (wt) [4] = tested on: Dkum (wt)
Dkum (wt) [5] = experiment: luminometry, peak light intensity, Michaelis-Menten fit; type: biochemical, Drilaster kumejimensis
Sfla (wt) [6] = tested on: Sfla (wt)
Sfla (wt) [7] = experiment: luminometry, peak light intensity, Michaelis-Menten fit; type: biochemical, Stenocladius flavipennis
Psag (wt) [8] = tested on: Psag (wt)
[9] = read-out: Km (ATP μM), 50 mM Tris-HCl pH 8.0, 1 mM luciferin
[10] = read-out: Km (luciferin μM), 50 mM Tris-HCl pH 8.0, 2 mM ATP

| Compound | Km (Pmat (wt) [1]; [9]) | Km (Pmat (wt) [2]; [9]) | Km (Psag (wt) [3]; [9]) | Km (MALuci2 (wt); [9]) | Km (Dkum (wt) [4]; [9]) | Km (Dkum (wt) [5]; [9]) | Km (Sfla (wt) [6]; [9]) | Km (Sfla (wt) [7]; [9]) | Km (Psag (wt) [8]; [9]) | Km (Pmat (wt) [1]; [10]) | Km (Pmat (wt) [2]; [10]) | Km (Psag (wt) [3]; [10]) | Km (MALuci2 (wt); [10]) | Km (Dkum (wt) [4]; [10]) | Km (Dkum (wt) [5]; [10]) | Km (Sfla (wt) [6]; [10]) | Km (Sfla (wt) [7]; [10]) | Km (Psag (wt) [8]; [10]) |
| --- | --- | --- | --- | --- | --- | --- | --- | --- | --- | --- | --- | --- | --- | --- | --- | --- | --- | --- |
| Nc1ncnc2c1ncn2[C@@H]1O[C@H](COP(=O)(O)OP(=O)(O)OP(=O)(O)O)[C@@H](O)[C@H]1O [ATP] | 98.1 µM | 104 µM | 194 µM | 188 µM | 26.8 µM | 127 µM | 9 µM | 21.5 µM | 282 µM | – | – | – | – | – | – | – | – | – |
| O=C(O)[C@H]1CSC(c2nc3ccc(O)cc3s2)=N1 [D-luciferin] | – | – | – | – | – | – | – | – | – | 62.2 µM | 14.2 µM | 4.9 µM | 4.25 µM | 19.4 µM | 60.1 µM | 6.6 µM | 16.6 µM | 222 µM |
